Data published in ChEMBL document CHEMBL1142242, “Indanylacetic acid derivatives carrying 4-thiazolyl-phenoxy tail groups, a new class of potent PPAR alpha/gamma/delta pan agonists: synthesis, structure-activity relationship, and in vivo efficacy” (J Med Chem, 2007).
The source made the active and inactive calls. No cut-off for these calls is given here.

Tests used:
Cytochrome P450 2D6 = Cytochrome P450 2D6 (Homo sapiens, UniProt P10635); assay: Inhibition of CYP2D6; assay type: ADME
Method in brief: (§1)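 Enzyme assays per CYP isoform (1A2, 2C8, 2D6, 3A4), with turnover of an appropriate fluorescent substrate as read-out; IC₅₀ reported.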

Glucocorticoid receptor = Glucocorticoid receptor (Homo sapiens, UniProt P04150); assay: Displacement of [H]dexamethaxone from glucocorticoid receptor in HUH cells; assay type: cell-based
Estrogen receptor = Estrogen receptor (Mus musculus, UniProt O08537+P19785); assay: Displacement of [3H]O-estradiol from ER in Swiss mouse uteri; assay type: protein assay
[1] = target: T1, Peroxisome proliferator-activated receptor gamma (Mus musculus, UniProt P37238); assay: Agonist activity at PPAR gamma in mouse 3T3L1 cells assessed as increase in insulin receptor by IRBA; assay type: functional, cell-based, 3T3-L1
T1 sequence (P37238 whole entry): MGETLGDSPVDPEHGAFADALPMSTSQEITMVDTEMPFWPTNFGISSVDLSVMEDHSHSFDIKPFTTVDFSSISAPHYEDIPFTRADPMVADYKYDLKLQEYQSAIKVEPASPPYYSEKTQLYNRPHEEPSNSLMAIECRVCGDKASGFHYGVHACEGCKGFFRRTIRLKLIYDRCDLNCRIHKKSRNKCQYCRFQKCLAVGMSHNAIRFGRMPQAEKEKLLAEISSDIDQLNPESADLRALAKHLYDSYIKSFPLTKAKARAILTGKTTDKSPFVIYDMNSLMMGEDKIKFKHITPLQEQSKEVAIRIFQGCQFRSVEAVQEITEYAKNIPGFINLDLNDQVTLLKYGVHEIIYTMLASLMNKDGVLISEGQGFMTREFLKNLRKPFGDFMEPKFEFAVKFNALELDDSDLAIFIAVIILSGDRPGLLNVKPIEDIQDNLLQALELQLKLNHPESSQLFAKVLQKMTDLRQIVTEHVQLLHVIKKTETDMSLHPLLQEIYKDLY

[2] = target: T2, Peroxisome proliferator-activated receptor delta (Homo sapiens, UniProt Q03181); assay: Agonist activity at human PPAR delta by FRET assay; assay type: functional
T2 sequence (Q03181 whole entry): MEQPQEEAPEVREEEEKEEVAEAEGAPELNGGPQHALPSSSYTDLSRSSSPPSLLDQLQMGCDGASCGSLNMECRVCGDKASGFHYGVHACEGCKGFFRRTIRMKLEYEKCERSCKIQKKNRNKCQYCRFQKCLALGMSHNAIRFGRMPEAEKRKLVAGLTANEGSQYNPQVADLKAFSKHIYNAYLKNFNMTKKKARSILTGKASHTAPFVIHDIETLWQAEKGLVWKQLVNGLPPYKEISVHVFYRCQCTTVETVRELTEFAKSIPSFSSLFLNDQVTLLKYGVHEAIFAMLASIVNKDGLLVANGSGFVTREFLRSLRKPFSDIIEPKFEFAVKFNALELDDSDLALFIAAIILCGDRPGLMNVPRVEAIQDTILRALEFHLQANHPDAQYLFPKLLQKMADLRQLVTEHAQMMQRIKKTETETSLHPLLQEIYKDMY

Cytochrome P450 3A4 = Cytochrome P450 3A4 (Homo sapiens, UniProt P08684); assay: Inhibition of CYP3A4; assay type: ADME; method in brief: as §1
[3] = target: T3, Peroxisome proliferator-activated receptor alpha (Homo sapiens, UniProt Q07869); assay: Agonist activity at human PPAR alpha by FRET assay; assay type: functional
T3 sequence (Q07869 whole entry): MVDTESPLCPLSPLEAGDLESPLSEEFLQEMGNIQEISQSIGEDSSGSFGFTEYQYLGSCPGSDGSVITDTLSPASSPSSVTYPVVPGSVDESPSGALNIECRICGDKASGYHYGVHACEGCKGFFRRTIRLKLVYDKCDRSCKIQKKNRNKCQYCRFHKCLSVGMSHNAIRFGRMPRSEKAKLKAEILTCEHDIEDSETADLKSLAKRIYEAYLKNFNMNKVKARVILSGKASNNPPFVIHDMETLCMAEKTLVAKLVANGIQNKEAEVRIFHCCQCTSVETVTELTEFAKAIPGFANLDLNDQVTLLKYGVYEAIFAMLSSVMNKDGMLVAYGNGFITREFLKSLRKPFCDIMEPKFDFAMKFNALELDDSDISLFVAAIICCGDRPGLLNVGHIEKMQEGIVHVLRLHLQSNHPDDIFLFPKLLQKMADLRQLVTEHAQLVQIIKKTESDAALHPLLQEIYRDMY
Method in brief: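 Human PPARα ligand binding domain (GST-tagged) association with biotin-labeled co-activator CBP; Eu-labeled anti-GST antibody and streptavidin-APC; incubated 2 h at rt in buffer with or without compound; fluorescence read at 615 or 655 nm emission, 340 nm excitation.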

Androgen receptor = Androgen receptor (Homo sapiens, UniProt P10275); assay: Displacement of [3H]dihydrotestosterone from human recombinant androgen receptor expressed in SF9 baculovirus cells
Cytochrome P450 2C8 = Cytochrome P450 2C8 (Homo sapiens, UniProt P10632); assay: Inhibition of CYP2C8; assay type: ADME; method in brief: as §1
[4] = Cmax in mouse at 10 mg/kg, po; assay type: ADME, organism-based; set-up: dose 10 mg/kg, route oral; conditions: in vivo
Method in brief: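 Mice dosed orally in 0.5% methylcellulose vehicle; plasma Cmax reported.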

[5] = target: T3, Peroxisome proliferator-activated receptor alpha; assay: (§2) Agonist activity at human PPAR alpha expressed in CV1 cells by GAL4 transactivation assay; assay type: functional, cell-based, CV-1
Method in brief: (§3)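 CV-1 cells plated, grown overnight at 37 °C in 5% CO₂, then transfected with GAL4-fused human PPARα ligand binding domain, pFR-LUC and pRL-SV40 reporter DNAs by lipofection. After a further overnight incubation, cells were exposed to compound or vehicle overnight. Activity was read as dual-luciferase reporter signal.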

[6] = target: T4, Peroxisome proliferator-activated receptor alpha (Homo sapiens) (UniProt Q07869); assay: as §2; assay type: functional, cell-based; conditions: CV-1; method in brief: as §3
T4 sequence (whole entry): T3 sequence (Q07869 whole entry)

[7] = target: T5, Peroxisome proliferator-activated receptor alpha (Mus musculus) (UniProt P23204); assay: (§4) Agonist activity at mouse PPAR alpha; assay type: functional
T5 sequence (whole entry): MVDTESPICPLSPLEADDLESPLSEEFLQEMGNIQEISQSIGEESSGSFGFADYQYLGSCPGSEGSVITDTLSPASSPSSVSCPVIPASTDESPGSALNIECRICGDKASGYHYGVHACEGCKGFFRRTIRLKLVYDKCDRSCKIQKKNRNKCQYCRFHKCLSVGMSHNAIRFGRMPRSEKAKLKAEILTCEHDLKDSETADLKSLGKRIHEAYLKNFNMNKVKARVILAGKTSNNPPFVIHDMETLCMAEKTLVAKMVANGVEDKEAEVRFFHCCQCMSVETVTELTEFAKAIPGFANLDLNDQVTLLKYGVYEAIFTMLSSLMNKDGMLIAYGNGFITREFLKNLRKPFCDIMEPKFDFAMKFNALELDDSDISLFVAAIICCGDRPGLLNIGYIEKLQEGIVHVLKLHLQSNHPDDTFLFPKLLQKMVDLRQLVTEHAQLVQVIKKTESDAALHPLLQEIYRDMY

[8] = target: Peroxisome proliferator-activated receptor alpha (Mus musculus, UniProt P23204); assay: as §4; assay type: functional
[9] = target: T2, Peroxisome proliferator-activated receptor delta; assay: Agonist activity at human PPAR delta expressed in CV1 cells by GAL4 transactivation assay
Cytochrome P450 2C9 = Cytochrome P450 2C9 (Homo sapiens, UniProt P11712); assay: Inhibition of CYP2C9; assay type: ADME
Cytochrome P450 1A2 = Cytochrome P450 1A2 (Homo sapiens, UniProt P05177); assay: Inhibition of CYP1A2; assay type: ADME; method in brief: as §1
[10] = target: PPAR gamma (Homo sapiens); assay: Agonist activity at human PPAR gamma expressed in human preadipocytes assessed as increase in insulin receptor by IRBA
Progesterone receptor = Progesterone receptor (Homo sapiens, UniProt P06401); assay: Displacement of [3H]progesterone from progesterone receptor in T47D cells; assay type: cell-based
Method in brief: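 Cytosol from T47D cells incubated overnight at 4 °C with ³H-progesterone at 10 nM final, with or without compound. DMSO defined total binding and 1 µM unlabelled progesterone defined nonspecific binding. Bound and free ligand were separated on a spin plate, and the flow-through was counted by scintillation.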

[11] = target: Peroxisome proliferator-activated receptor delta (Mus musculus, UniProt P35396); assay: Agonist activity at mouse PPAR delta
[12] = Aqueous solubility at pH 6.8; assay type: physicochemical
Syrian golden hamster [13] = assay: Reduction of VLDL level in fat fed hyperlipidemic Golden Syrian hamster at 100 mg/kg, po after 14 days; assay type: functional, organism-based; set-up: dose 100 mg/kg; conditions: Mesocricetus auratus
Method in brief: (§5)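 Male Syrian Golden hamsters (≤7 weeks, 120-150 g) on high fat diet plus 10% fructose drinking water; bled day 10, then dosed orally once daily by weight for 14 days; necropsy day 24; EDTA plasma lipoproteins resolved by FPLC; mean ± SEM, 10 hamsters.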

Syrian golden hamster [14] = assay: Increase of HDL/LDL ratio in fat fed hyperlipidemic Golden Syrian hamster at 100 mg/kg, po after 14 days; assay type: functional, organism-based; set-up: dose 100 mg/kg; conditions: Mesocricetus auratus; method in brief: as §5
Syrian golden hamster [15] = assay: Reduction of LDL level in fat fed hyperlipidemic Golden Syrian hamster at 100 mg/kg, po after 14 days; assay type: functional, organism-based; set-up: dose 100 mg/kg; conditions: Mesocricetus auratus; method in brief: as §5
Mus musculus [16] = assay: Reduction of blood glucose level in orally dosed db/db mouse at 3 mg/kg after 8 days; assay type: functional, organism-based; set-up: dose 3 mg/kg
Method in brief: (§6)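 Female db/db mice, on chow 3-4 weeks to confirm hyperglycemia, grouped by equal baseline blood glucose; oral dosing once daily in 0.5% methylcellulose in water; blood glucose by analyzer ~24 h after last dose; percent change vs vehicle = ((Tf/Ti)/(Vf/Vi) − 1) × 100.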

Rattus norvegicus = assay: Reduction of FFA level in ZDF rat at 10 mg/kg, po after 21 days; assay type: functional, organism-based; set-up: dose 10 mg/kg
Method in brief: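 Male ZDF rats, on chow 4-8 weeks to confirm hyperglycemia, grouped by equal baseline blood glucose; oral dosing once daily for 21 days in 0.5% methylcellulose in water; bled ~24 h after last dose; plasma FFA measured.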

Mus musculus [17] = assay: Reduction of blood glucose level in orally dosed db/db mouse at 1 mg/kg after 8 days; assay type: functional, organism-based; set-up: dose 1 mg/kg; method in brief: as §6
Mus musculus [18] = assay: Reduction of blood glucose level in orally dosed db/db mouse at 10 mg/kg after 8 days; assay type: functional, organism-based; set-up: dose 10 mg/kg; method in brief: as §6

Sequence of Cytochrome P450 2D6 (P10635 whole entry, canonical isoform): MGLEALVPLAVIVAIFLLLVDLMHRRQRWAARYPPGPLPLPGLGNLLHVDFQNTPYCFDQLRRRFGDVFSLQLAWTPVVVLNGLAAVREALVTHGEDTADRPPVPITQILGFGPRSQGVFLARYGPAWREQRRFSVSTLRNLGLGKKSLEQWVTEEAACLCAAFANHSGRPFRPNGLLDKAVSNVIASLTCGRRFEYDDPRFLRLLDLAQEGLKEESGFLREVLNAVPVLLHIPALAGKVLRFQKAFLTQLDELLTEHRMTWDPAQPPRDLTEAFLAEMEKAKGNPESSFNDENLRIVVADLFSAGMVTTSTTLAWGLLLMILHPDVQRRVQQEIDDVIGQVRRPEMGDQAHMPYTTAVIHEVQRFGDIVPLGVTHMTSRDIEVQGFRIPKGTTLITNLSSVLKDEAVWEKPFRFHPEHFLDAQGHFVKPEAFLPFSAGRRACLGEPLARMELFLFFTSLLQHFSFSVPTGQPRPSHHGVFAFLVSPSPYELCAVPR
Sequence of Peroxisome proliferator-activated receptor delta (Mus musculus, UniProt P35396) (P35396 whole entry): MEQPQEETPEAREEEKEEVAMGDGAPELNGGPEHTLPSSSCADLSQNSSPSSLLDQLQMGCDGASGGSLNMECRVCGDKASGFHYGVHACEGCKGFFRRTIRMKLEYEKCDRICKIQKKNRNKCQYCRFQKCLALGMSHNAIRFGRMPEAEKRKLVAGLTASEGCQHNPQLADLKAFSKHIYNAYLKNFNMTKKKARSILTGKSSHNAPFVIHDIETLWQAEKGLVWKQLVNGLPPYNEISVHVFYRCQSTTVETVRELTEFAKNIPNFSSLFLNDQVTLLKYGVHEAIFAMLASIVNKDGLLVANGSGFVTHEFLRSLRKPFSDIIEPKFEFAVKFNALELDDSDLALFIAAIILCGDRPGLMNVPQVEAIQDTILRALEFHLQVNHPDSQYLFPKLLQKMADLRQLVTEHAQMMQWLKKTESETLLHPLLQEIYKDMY
Sequence of Glucocorticoid receptor (P04150 whole entry): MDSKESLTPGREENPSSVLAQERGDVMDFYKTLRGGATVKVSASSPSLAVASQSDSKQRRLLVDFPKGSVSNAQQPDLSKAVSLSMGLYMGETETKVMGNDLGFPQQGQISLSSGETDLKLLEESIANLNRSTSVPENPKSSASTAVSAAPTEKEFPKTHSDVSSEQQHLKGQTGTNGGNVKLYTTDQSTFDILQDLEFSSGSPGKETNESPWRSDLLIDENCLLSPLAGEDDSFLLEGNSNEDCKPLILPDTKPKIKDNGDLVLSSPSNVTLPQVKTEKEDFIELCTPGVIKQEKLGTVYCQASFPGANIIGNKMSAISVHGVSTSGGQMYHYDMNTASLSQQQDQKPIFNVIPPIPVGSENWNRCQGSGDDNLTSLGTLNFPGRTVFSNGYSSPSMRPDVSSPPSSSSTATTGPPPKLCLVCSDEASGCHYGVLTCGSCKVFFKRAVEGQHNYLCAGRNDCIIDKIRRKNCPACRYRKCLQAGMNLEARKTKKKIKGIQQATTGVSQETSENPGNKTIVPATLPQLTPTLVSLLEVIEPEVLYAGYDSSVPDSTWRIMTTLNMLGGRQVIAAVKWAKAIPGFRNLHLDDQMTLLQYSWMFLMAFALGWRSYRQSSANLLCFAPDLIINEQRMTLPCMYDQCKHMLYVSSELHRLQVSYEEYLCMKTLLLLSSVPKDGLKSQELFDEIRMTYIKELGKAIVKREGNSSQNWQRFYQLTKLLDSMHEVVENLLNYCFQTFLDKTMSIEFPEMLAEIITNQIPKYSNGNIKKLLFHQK
Sequence of Cytochrome P450 1A2 (P05177 whole entry): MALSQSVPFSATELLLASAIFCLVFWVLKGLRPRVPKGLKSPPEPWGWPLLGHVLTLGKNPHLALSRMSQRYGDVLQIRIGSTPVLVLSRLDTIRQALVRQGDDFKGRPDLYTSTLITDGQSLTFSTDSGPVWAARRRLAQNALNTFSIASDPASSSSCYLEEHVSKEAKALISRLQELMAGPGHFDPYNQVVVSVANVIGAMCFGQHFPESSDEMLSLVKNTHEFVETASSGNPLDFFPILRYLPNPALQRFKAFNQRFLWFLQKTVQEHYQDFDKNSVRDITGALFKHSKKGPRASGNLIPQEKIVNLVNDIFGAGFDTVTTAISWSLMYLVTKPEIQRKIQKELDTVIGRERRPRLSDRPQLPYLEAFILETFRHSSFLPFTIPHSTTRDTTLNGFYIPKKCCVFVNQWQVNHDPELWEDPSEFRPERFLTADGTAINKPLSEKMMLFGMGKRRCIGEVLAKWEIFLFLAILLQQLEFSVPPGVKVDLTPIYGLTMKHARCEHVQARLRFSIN
Sequence of Cytochrome P450 2C8 (P10632 whole entry): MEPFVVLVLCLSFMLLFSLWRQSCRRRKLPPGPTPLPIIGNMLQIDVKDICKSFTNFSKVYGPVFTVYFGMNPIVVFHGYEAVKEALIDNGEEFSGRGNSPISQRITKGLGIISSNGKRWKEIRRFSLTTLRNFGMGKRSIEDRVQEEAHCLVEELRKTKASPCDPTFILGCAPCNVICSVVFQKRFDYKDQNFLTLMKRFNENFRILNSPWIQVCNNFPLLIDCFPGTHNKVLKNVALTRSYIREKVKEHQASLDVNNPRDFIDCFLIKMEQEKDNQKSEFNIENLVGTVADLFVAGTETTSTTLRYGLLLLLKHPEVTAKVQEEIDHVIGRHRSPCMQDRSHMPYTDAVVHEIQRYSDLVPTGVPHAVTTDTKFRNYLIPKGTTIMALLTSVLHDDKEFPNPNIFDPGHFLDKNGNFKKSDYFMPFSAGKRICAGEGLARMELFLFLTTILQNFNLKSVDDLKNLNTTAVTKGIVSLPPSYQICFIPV
Sequence of Androgen receptor (P10275 whole entry): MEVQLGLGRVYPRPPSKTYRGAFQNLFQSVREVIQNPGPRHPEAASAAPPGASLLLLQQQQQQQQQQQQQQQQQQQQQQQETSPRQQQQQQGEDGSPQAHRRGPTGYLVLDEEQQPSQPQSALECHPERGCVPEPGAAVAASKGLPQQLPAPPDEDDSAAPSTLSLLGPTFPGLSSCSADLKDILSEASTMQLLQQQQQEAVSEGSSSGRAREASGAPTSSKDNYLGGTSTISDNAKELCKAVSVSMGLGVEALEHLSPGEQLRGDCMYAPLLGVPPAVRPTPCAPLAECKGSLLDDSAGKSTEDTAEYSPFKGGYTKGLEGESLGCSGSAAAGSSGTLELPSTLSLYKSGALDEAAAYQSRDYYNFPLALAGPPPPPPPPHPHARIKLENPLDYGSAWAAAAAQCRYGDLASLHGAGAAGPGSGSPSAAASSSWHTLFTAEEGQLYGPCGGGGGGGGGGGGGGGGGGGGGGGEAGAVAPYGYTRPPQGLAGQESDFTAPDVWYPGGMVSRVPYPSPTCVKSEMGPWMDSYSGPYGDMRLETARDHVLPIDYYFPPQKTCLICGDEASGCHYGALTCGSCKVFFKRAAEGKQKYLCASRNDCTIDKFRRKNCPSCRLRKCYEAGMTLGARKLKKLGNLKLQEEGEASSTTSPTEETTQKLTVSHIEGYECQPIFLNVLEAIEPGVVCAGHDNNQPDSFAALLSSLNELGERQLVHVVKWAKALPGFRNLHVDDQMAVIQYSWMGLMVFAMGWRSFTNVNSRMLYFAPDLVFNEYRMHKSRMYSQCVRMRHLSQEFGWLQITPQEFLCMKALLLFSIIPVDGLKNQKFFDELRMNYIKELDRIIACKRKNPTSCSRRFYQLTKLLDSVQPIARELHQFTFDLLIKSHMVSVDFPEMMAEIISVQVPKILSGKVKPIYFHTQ
Sequence of Cytochrome P450 2C9 (P11712 whole entry): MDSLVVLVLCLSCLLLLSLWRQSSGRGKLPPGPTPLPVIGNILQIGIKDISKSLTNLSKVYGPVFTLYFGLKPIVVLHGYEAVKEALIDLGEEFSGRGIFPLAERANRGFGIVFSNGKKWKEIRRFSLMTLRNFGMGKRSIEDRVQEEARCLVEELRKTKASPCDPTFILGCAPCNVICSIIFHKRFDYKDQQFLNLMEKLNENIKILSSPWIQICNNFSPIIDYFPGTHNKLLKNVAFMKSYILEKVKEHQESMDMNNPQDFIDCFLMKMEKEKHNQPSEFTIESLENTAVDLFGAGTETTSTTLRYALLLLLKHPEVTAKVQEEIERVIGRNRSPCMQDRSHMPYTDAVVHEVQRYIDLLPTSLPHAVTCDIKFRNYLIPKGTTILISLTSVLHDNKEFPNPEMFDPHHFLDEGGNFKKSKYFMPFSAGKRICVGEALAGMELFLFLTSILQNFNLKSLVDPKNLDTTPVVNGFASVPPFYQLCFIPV
Sequence of Cytochrome P450 3A4 (P08684 whole entry): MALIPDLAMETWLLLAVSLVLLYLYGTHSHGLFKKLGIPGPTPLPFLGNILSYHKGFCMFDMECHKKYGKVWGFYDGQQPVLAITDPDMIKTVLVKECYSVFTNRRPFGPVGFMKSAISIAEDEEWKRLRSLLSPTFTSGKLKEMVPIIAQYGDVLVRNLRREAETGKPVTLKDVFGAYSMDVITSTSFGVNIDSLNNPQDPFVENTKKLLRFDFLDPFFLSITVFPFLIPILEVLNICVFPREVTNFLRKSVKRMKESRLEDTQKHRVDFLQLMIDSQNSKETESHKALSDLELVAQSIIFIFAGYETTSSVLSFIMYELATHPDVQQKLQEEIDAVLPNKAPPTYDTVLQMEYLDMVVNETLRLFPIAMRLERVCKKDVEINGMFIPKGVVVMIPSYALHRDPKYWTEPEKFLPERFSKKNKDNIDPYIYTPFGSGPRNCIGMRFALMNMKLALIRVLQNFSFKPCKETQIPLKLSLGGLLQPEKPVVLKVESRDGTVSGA

Question: What does the source list for CCCc1cc(-c2nc3c(s2)CCCC3)ccc1OCCCOc1ccc2c(c1)CC[C@H]2CC(=O)O?
Answer: IC50 (Cytochrome P450 2D6): > 10000 nM; EC50 (Glucocorticoid receptor): > 10000 nM; EC50 (Estrogen receptor): > 10000 nM; EC50 [1]: 12 nM; EC50 [2]: 1.9 nM; IC50 (Cytochrome P450 3A4): > 10000 nM; EC50 [3]: 43 nM; EC50 (Androgen receptor): > 10000 nM; IC50 (Cytochrome P450 2C8): > 10000 nM; Cmax [4]: 5.1 µM; EC50 [5]: 5 nM; Activity [6]: 100%; Activity [7]: 79%; EC50 [8]: 7700 nM; EC50 [9]: 2.6 nM; IC50 (Cytochrome P450 2C9): > 10000 nM; IC50 (Cytochrome P450 1A2): > 10000 nM; EC50 [10]: 81 nM; EC50 (Progesterone receptor): > 10000 nM; EC50 [11]: 8.6 nM; solubility [12]: < 5 µM

Question: With CC(C)OC(=O)C(C)(C)Oc1ccc(C(=O)c2ccc(Cl)cc2)cc1 as the compound, how does the Activity (Syrian golden hamster [13]) read?
Answer: Its Activity is “Active”.

Question: And the Activity (Syrian golden hamster [14])?
Answer: The Activity was “Active”.

Question: And the Activity (Syrian golden hamster [15])?
Answer: Its Activity is “Active”.

Question: Which Activity (Mus musculus [16]) does the source give for CN(CCOc1ccc(CC2SC(=O)NC2=O)cc1)c1ccccn1 (stereo not drawn) here?
Answer: The Activity was “Dose-dependent effect”.

Question: What about the Activity (Rattus norvegicus) of the same compound?
Answer: The Activity was “Active”.

Question: What about the Activity (Mus musculus [17]) of the same compound?
Answer: Its Activity is “Dose-dependent effect”.

Question: And the Activity (Mus musculus [18])?
Answer: The Activity was “Dose-dependent effect”.
